Activity calls are given as the source filed them. The calls are words filed in the database; no cut-off is given here.
Key:
[1] = Cytotoxicity against Sprague-Dawley rat cortical neurons assessed as cell viability at 10 uM by LDH assay; settings: cortical neurone
[2] = tested on: Radical scavenging activity; assay: Antioxidant activity assessed as inhibition of DPPH-induced free radical generation at 80 uM after 30 mins relative to control; type: functional
Outline: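 DPPH scavenging given as % inhibition of DPPH absorbance, with values derived from a standard dose–response curve of vitamin C (0–500 µM). Mean ± SEM, N = 9.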

[3] = Antioxidant activity assessed as AAPH-induced free radical scavenging activity at 25 uM preincubated for 30 mins followed by AAPH induction measured every 5 mins for 9 hrs by ORAC assay relative to vehicle-treated control; type: functional
Outline: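 ORAC: area under the fluorescence decay curve (netAUC) expressed as fold change relative to vehicle control. Mean ± SEM, N = 12; trolox included as reference.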

Cortical neurone [4] = assay: Anti-excitotoxic activity in Sprague-Dawley rat cortical neurons assessed as reduction of NMDA-evoked neuronal injury at 10 uM incubated for 30 mins prior to NMDA induction and maintained during NMDA induction for 15 mins measured after 9 hrs; type: functional
Outline: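 Rat cortical neurons exposed to NMDA for 15 min, then incubated 9 h. Compound or MK801 (10 µM) added 30 min before and kept during NMDA. Injury scored as % inhibition of LDH release, given as median with interquartile range; N = 9–18.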

Cortical neurone [5] = assay: (§1) Anti-ischemic activity in Sprague-Dawley rat cortical neurons assessed as reduction of oxygen-glucose deprivation/reoxygenation-induced neuronal injury at 10 uM incubated for 30 mins prior to induction of oxygen-glucose deprivation and maintained during entire period of oxygen-glucose deprivation/reoxygenation measured after 9 hrs by LDH assay; type: functional
Outline: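 Rat cortical neurons given 90 min oxygen-glucose deprivation, then 9 h reoxygenation. Compound, MK801 or trolox (10 µM or indicated concentrations) applied 30 min before OGD and kept through OGD/R. Neuronal injury read by LDH assay; mean ± SEM, N = 24.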

Cortical neurone [6] = assay: as §1, with “deprivation-induced intracellular oxidative stress” for “deprivation/reoxygenation-induced neuronal injury”, “1 hr” for “9 hrs”, “H2DCFDA staining-based […] microscopic analysis” for “LDH assay”; type: functional, cell-based
Outline: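 Neurons pretreated 30 min before 90 min OGD, with treatment kept through reoxygenation. H2DCFDA loaded 1 h after reoxygenation; intracellular oxidative stress read as rise in fluorescence intensity 2 h later by imaging.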

Cortical neurone [7] = assay: Anti-excitotoxic activity in Sprague-Dawley rat cortical neurons assessed as inhibition of NMDA-induced intracellular calcium uptake at 10 uM incubated for 30 mins prior to NMDA induction measured after 50 secs by fluo-3 AM staining-based […] microscopic analysis; type: functional, cell-based
Outline: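 Cultured rat cortical neurons loaded with Fluo-3 AM for 30 min with or without 10 µM compound, then exposed to NMDA. Intracellular free Ca2+ read 50 s after NMDA as fold change in integrated fluorescence density of Ca2+-bound Fluo-3 over basal. Median, interquartile range and min–max reported; N = 4–5; compared with NMDA-treated group.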

[8] = tested on: Radical scavenging activity; assay: Antioxidant activity assessed as inhibition of DPPH-induced free radical generation at 1 to 500 uM after 30 mins relative to control; type: functional

| Structure (SMILES) | Activity [1] | inhibition [2] | fold change (FC) [3] | Activity (Cortical neurone [4]) | Activity (Cortical neurone [5]) | Activity (Cortical neurone [6]) | inhibition (Cortical neurone [7]) | inhibition [8] [%] |
| --- | --- | --- | --- | --- | --- | --- | --- | --- |
| CC1(C)[C@@H]2C[C@H]1C(/C=C/c1cccnc1)=CC2=O | Non-toxic | inactive | 1.59 |  |  |  |  |  |
| COc1ccc(/C=C/C2=CC(=O)[C@H]3C[C@@H]2C3(C)C)c(O)c1 | Non-toxic | 51.2% | 9.48 | Active |  |  |  |  |
| CC1(C)[C@@H]2C[C@H]1C(/C=C/c1ccccc1)=CC2=O | Non-toxic | inactive | 1.92 |  |  |  |  |  |
| COc1ccc(/C=C/C2=CC(=O)[C@H]3C[C@@H]2C3(C)C)cc1OC | Non-toxic | inactive | 2.73 |  |  |  |  |  |
| COc1cc(/C=C/C2=CC(=O)[C@H]3C[C@@H]2C3(C)C)cc(O)c1O [SP-8356] | Non-toxic | 83.6% | 6.86 | Active | Active | Active | Active |  |
| COc1cc(/C=C/C2=CC(=O)[C@H]3C[C@@H]2C3(C)C)cc(OC)c1 | Non-toxic | inactive | 3.14 |  |  |  |  |  |
| COc1cc(O)cc(OC)c1/C=C/C1=CC(=O)[C@H]2C[C@@H]1C2(C)C | Non-toxic | 55.8% | 11.5 |  |  |  |  |  |
| CC1(C)[C@@H]2C[C@H]1C(/C=C/c1ccccn1)=CC2=O | Non-toxic | inactive | 1.63 | Active |  |  |  |  |
| COc1cc(O)ccc1/C=C/C1=CC(=O)[C@H]2C[C@@H]1C2(C)C | Non-toxic | 38.1% | 7.37 |  |  |  |  |  |
| COc1ccc(OC)c(/C=C/C2=CC(=O)[C@H]3C[C@@H]2C3(C)C)c1 | Non-toxic | inactive | 2.25 |  |  |  |  |  |
| CC1(C)[C@@H]2C[C@H]1C(/C=C/c1ccc(-n3cccc3)cc1)=CC2=O | Non-toxic | inactive | 6.81 |  |  |  |  |  |
| CC1(C)[C@@H]2C[C@H]1C(/C=C/c1ccc(O)c(O)c1)=CC2=O | Non-toxic | 91.6% | 9.09 | Active | Active | Active |  |  |
| CC1=CC(=O)[C@H]2C[C@@H]1C2(C)C [LEVOVERBENONE] | Non-toxic | inactive | 1.19 |  |  |  |  |  |
| COc1ccc(/C=C/C2=CC(=O)[C@H]3C[C@@H]2C3(C)C)cc1 | Non-toxic | inactive | 2.64 |  |  |  |  |  |
| CC1(C)[C@@H]2C[C@H]1C(/C=C/c1ccc(F)cc1)=CC2=O | Non-toxic | inactive | 1.81 |  |  |  |  |  |
| CC1(C)[C@@H]2C[C@H]1C(/C=C/c1ccncc1)=CC2=O | Non-toxic | inactive | 1.56 |  |  |  |  |  |
| C[C@]12N[C@H](Cc3ccccc31)c1ccccc12 [DIZOCILPINE] | Non-toxic |  |  | Active | Active |  |  |  |
| O=C1O[C@H]([C@@H](O)CO)C(O)=C1O |  |  |  |  |  |  |  | 74 |
| CC1(C)[C@@H]2C[C@H]1C(/C=C/c1cccc(O)c1)=CC2=O | Non-toxic | inactive | 5.11 |  |  |  |  |  |
| CC1(C)[C@@H]2C[C@H]1C(/C=C/c1ccc(O)cc1)=CC2=O | Non-toxic | 19.1% | 10.7 | Active | Active | inactive |  |  |
| CC1(C)[C@@H]2C[C@H]1C(/C=C/c1ccc(-c3ccccc3)cc1)=CC2=O | Non-toxic | inactive | 1.85 |  |  |  |  |  |
| Cc1c(C)c2c(c(C)c1O)CCC(C)(C(=O)O)O2 (stereo not given) |  |  | 3.11 |  |  |  |  |  |
| CC1(C)[C@@H]2C[C@H]1C(/C=C/c1ccccc1O)=CC2=O | Non-toxic | 4.64% | 6.84 |  |  |  |  |  |
| CC1(C)[C@@H]2C[C@H]1C(/C=C/c1ccc(O)c(Br)c1)=CC2=O | Non-toxic | 29.4% | 11.6 |  |  |  |  |  |

Reference: ChEMBL document CHEMBL2424605, “Discovery of novel (1S)-(-)-verbenone derivatives with anti-oxidant and anti-ischemic effects” (Bioorg Med Chem Lett, 2013)
